What all share (type): functional, cell-based
For one assay, the system named is MDA-MB-231. The assay is described as follows: Anticancer activity against human MDA-MB-231 cells assessed as cell survival after 72 hrs by MTT assay. The essentials: (§1)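 Estrogen receptor-negative human breast cancer lines, tested by MTT cytotoxicity assay with chlorambucil as positive control.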
The next assay concerns MDA-MB-436. The assay is described as follows: (§2) Anticancer activity against human MDA-MB-436 cells assessed as cell survival after 72 hrs by MTT assay. The essentials:
(§3)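 Estrogen receptor-negative human breast cancer line, exposed to a range of concentrations for 72 h. MTT read-out is expressed as percent cell survival, with chlorambucil as positive control.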

The next assay relates to MCF7. The assay is described as follows: Anticancer activity against human MCF7 cells assessed as cell survival after 72 hrs by MTT assay. Summed up: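 Estrogen receptor-positive human breast cancer line, tested by MTT cytotoxicity assay with chlorambucil as positive control.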
Another assay concerns MDA-MB-468. The assay is described as follows: Anticancer activity against human MDA-MB-468 cells assessed as cell survival after 72 hrs by MTT assay. Summed up:
as §1

The nature of assay [1]: as §2. Particulars: MDA-MB-436, 72 h. The essentials: as §3

The structures appear in SMILES notation. Active and inactive are the calls of the source. The rule behind the calls is not given here. Where only a bound is given, the exact number is not on record here.

For the molecule `C[C@]12CC[C@@H]3c4ccc(O)cc4CC[C@H]3[C@@H]1C[C@@](CO)(CCCCCCNC(=O)CCCc1ccc(N(CCCl)CCCl)cc1)[C@@H]2O`, the result with MDA-MB-231, in the assay with MDA-MB-436, with MCF7 and in the assay with MDA-MB-468 was Active.

On to `C[C@]12CC[C@@H]3c4ccc(O)cc4CC[C@H]3[C@@H]1C[C@@](CO)(CCCCNC(=O)CCCc1ccc(N(CCCl)CCCl)cc1)[C@@H]2O`, for which the result with MDA-MB-231, in the assay with MCF7 and in the assay with MDA-MB-468 was Active. Moreover, the IC50 in assay [1] amounted to 40 µM.

As for `COC(=O)[C@@]1(CCCCCCNC(=O)CCCc2ccc(N(CCCl)CCCl)cc2)C[C@H]2[C@@H]3CCc4cc(O)ccc4[C@H]3CC[C@]2(C)[C@H]1O`, in the assay with MDA-MB-231, the outcome was Active. The result with MCF7 and in the assay on MDA-MB-468 was inactive.

`O=C(O)CCCc1ccc(N(CCCl)CCCl)cc1` [CHLORAMBUCIL]: the IC50 in the assay on MDA-MB-231 (MDA-MB-231, 72 h) was greater than 130 µM; in assay [1], greater than 160 µM. For the same molecule, the outcome with MCF7 and in the assay on MDA-MB-468 was Active.

In the case of `C[C@]12CC[C@@H]3c4ccc(O)cc4CC[C@H]3[C@@H]1C[C@@](CO)(CCCCCCCCNC(=O)CCCc1ccc(N(CCCl)CCCl)cc1)[C@@H]2O`, the result with MDA-MB-231, in the assay on MDA-MB-436, in the assay on MCF7 and in the assay with MDA-MB-468 was Active.

These data come from ChEMBL document CHEMBL1154940, “Design, synthesis and biological evaluation of estradiol-chlorambucil hybrids as anticancer agents” (Bioorg Med Chem Lett, 2010).
